Experimental data from ChEMBL document CHEMBL4138314, “Synthesis and Evaluation of N-Phenyl-3-sulfamoyl-benzamide Derivatives as Capsid Assembly Modulators Inhibiting Hepatitis B Virus (HBV)” (J Med Chem, 2018).
Calls of active or inactive are those of the source. No cut-off for these calls is given here.

What was measured:
[1] = Cmax in humanized mouse at 50 mg/kg, sc for 8 days measured on day 8 post last dose by LC-MS/MS analysis; type: ADME, organism-based; design: dose 50 mg/kg, route subcutaneous; details: in vivo
Cytochrome P450 2C19 = Cytochrome P450 2C19 (Homo sapiens, UniProt P33261); assay: Inhibition of CYP2C19 (unknown origin); type: ADME
[2] = Oral bioavailability in C57BL/6 mouse at 10 mg/kg by LC-MS/MS analysis; type: ADME, organism-based; details: in vivo
In short: (§1)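 Single-dose PK in C57BL/6 mice given compound intravenously and orally, with oral doses of 10 and 50 mg/kg. Plasma clearance, volume of distribution and oral bioavailability were derived from the plasma profiles.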

[3] = Bioavailability in C57BL/6 mouse at 50 mg/kg, sc by LC-MS/MS analysis; type: ADME, organism-based; details: in vivo
[4] = Inhibition of sodium channel (unknown origin); design: species or system Homo sapiens
[5] = Tmax in humanized mouse at 200 mg/kg, sc measured on day 1 post dose by LC-MS/MS analysis; type: ADME, organism-based; details: in vivo
[6] = Drug metabolism in human liver microsomes at 1 uM after 15 mins by LC-MS/MS analysis; type: ADME, microsome; details: read-out: Drug metabolism
In short: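 Compound incubated 15 min with human or mouse liver microsomes; stability expressed as percent turnover (metabolised) at 15 min.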

MDR1 (P-gp) = assay: Apparent permeability in pig LLC-PK1 cells expressing human MDR1 from apical to basolateral side in absence of P-gp inhibitor GF-120918; type: ADME, cell-based, Sus scrofa
In short: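 LLC-PK1-MDR1 monolayers; apical-to-basolateral apparent permeability measured without the P-gp inhibitor GF-120,918, run in parallel with an inhibitor-containing arm to form a +GF/−GF ratio.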

[7] = Cmax in C57BL/6 mouse at 50 mg/kg, po by LC-MS/MS analysis; type: ADME, organism-based; design: dose 50 mg/kg, route oral; details: in vivo
[8] = AUC (0 to 8 hrs) in humanized mouse at 50 mg/kg, sc measured on day 1 post dose by LC-MS/MS analysis; type: ADME, organism-based; design: dose 50 mg/kg, time < 8 hr, route subcutaneous; details: in vivo
[9] = Cmax in humanized mouse at 200 mg/kg, sc measured on day 1 post dose by LC-MS/MS analysis; type: ADME, organism-based; design: dose 200 mg/kg, route subcutaneous; details: in vivo
[10] = AUC (0 to infinity) in humanized mouse at 50 mg/kg, sc measured on day 1 post dose by LC-MS/MS analysis; type: ADME, organism-based; design: dose 50 mg/kg, time infinity, route subcutaneous; details: in vivo
[11] = Cmax in C57BL/6 mouse at 50 mg/kg, sc by LC-MS/MS analysis; type: ADME, organism-based; design: dose 50 mg/kg, route subcutaneous; details: in vivo
[12] = Half life in C57BL/6 mouse at 10 mg/kg, po by LC-MS/MS analysis; type: ADME, organism-based; details: in vivo
In short: (§2)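 Single-dose PK in C57BL/6 mice after intravenous or oral dosing, with oral doses of 10 and 50 mg/kg; plasma clearance and volume of distribution taken from the i.v. arm.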

HBV genotype D [13] = assay: Antiviral activity against HBV genotype D infected in chimeric mouse with humanized liver assessed as reduction in HBeAg level at 200 mg/kg, sc qd for 28 days; type: functional, organism-based; details: hepatitis B virus genotype D
In short: (§3)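 HBV genotype D-infected humanized-liver chimeric mice (≥70% human hepatocyte replacement) were dosed once daily for 28 days at 200 mg/kg s.c., with oral saline and oral entecavir 0.03 mg/kg as controls. Serum HBeAg and HBsAg were followed over the study.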

[14] = AUC (0 to infinity) in humanized mouse at 200 mg/kg, sc for 8 days measured on day 8 post last dose by LC-MS/MS analysis; type: ADME, organism-based; design: dose 200 mg/kg, route subcutaneous, time infinity; details: in vivo
Cytochrome P450 3A4 = Cytochrome P450 3A4 (Homo sapiens, UniProt P08684); assay: Inhibition of CYP3A4 (unknown origin); type: ADME
[15] = AUC (0 to last) in C57BL/6 mouse at 10 mg/kg, po by LC-MS/MS analysis; type: ADME, organism-based; design: dose 10 mg/kg, time 0 - last, route oral; details: in vivo; in short: as §2
[16] = Oral bioavailability in C57BL/6 mouse at 50 mg/kg by LC-MS/MS analysis; type: ADME, organism-based; details: in vivo; in short: as §1
[17] = biological target: Voltage-gated inwardly rectifying potassium channel KCNH2 (Homo sapiens, UniProt Q12809); assay: Inhibition of human ERG
[18] = Half life in humanized mouse at 200 mg/kg, sc measured on day 1 post dose by LC-MS/MS analysis; type: ADME, organism-based; details: in vivo
[19] = biological target: T1, 5-hydroxytryptamine receptor 2B (Homo sapiens, UniProt P41595); assay: Antagonist activity at 5-HT2B (unknown origin); type: functional
In short: (§4)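 Receptor/ion channel/transporter panel of 80 targets screened at 10 µM, giving percent effect at 5-HT2B; follow-up 5-HT2B functional testing in agonist and antagonist modes, with antagonist IC50 determined.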

[20] = Clearance in C57BL/6 mouse at 2.5 mg/kg, iv by LC-MS/MS analysis; type: ADME, organism-based; details: in vivo; in short: as §2
HBV genotype D [21] = assay: Antiviral activity against HBV genotype D infected in chimeric mouse with humanized liver assessed as log reduction in viral DNA level in serum at 200 mg/kg, sc qd for 28 days by RT-PCR method; type: functional, hepatitis B virus genotype D
In short: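 HBV genotype D-infected chimeric mice with humanized liver (human hepatocyte replacement index ≥70%, judged by serum human albumin). Dosing was once daily for 28 days: test article 200 mg/kg s.c., entecavir 0.03 mg/kg oral as positive control, and oral saline as negative control. The read-out was serum HBV DNA (copies/mL), given as mean log change from baseline at day 29.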

[22] = Drug uptake in C57BL/6 mouse liver at 50 mg/kg, sc after 24 hrs by LC-MS/MS analysis; type: ADME, organism-based; details: read-out: Drug uptake
In short: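 C57BL/6 mice dosed subcutaneously once at 50 mg/kg, given to bypass first-pass metabolism; compound measured in plasma (ng/mL) and liver (ng/g) 24 h after dosing.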

HBV genotype D [23] = assay: Antiviral activity against HBV genotype D infected in primary human hepatocytes assessed as inhibition of viral DNA level by qPCR analysis; type: functional, organism-based; details: Hepatitis B virus
In short: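 Primary human hepatocytes isolated from naive chimeric mice with humanized liver and infected with HBV genotype D; HBV DNA in culture supernatant quantified by qPCR to derive EC50.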

[24] = AUC (0 to infinity) in humanized mouse at 50 mg/kg, sc for 8 days measured on day 8 post last dose by LC-MS/MS analysis; type: ADME, organism-based; design: dose 50 mg/kg, time infinity, route subcutaneous; details: in vivo
HBV genotype D [25] = assay: Antiviral activity against HBV genotype D infected in chimeric mouse with humanized liver assessed as reduction in HBsAg level at 200 mg/kg, sc qd for 28 days; type: functional, organism-based; details: hepatitis B virus genotype D; in short: as §3
Salmonella typhimurium = assay: Genotoxicity in Salmonella typhimurium by Ames test; type: toxicity, organism-based; details: salmonella enterica subsp. enterica serovar typhimurium
Mus musculus = assay: Hepatotoxicity in chimeric mouse with humanized liver infected with HBV genotype D assessed as decrease in human albumin level in mouse serum at 200 mg/kg, sc qd for 28 days; type: toxicity, organism-based; details: in vivo, 672 h
In short: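 Cytotoxicity to human hepatocytes was judged in HBV genotype D-infected chimeric mice (≥70% human hepatocyte replacement) by tracking serum human albumin over time. Dosing was once daily for 28 days at 200 mg/kg s.c., with oral saline and oral entecavir 0.03 mg/kg as controls.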

[26] = Tmax in humanized mouse at 50 mg/kg, sc measured on day 1 post dose by LC-MS/MS analysis; type: ADME, organism-based; details: in vivo
[27] = Half life in humanized mouse at 200 mg/kg, sc for 8 days measured on day 8 post last dose by LC-MS/MS analysis; type: ADME, organism-based; details: in vivo
[28] = biological target: T1, 5-hydroxytryptamine receptor 2B; assay: Antagonist activity at 5-HT2B (unknown origin) at 10 uM; type: functional; in short: as §4

T1 sequence (P41595 whole entry): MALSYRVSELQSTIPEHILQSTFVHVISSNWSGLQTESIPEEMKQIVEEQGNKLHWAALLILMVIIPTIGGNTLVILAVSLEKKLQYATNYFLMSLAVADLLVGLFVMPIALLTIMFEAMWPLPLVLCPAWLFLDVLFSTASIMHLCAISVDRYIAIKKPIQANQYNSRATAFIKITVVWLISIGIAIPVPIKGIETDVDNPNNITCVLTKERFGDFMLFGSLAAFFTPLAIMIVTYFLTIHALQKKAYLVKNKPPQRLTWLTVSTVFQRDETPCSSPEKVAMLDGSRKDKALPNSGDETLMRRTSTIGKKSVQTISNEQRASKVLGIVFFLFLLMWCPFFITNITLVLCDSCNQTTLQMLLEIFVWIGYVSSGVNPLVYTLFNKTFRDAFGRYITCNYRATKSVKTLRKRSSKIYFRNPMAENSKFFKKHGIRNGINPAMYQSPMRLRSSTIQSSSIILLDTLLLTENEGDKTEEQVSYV
Voltage-gated inwardly rectifying potassium channel KCNH2, sequence (Q12809 whole entry): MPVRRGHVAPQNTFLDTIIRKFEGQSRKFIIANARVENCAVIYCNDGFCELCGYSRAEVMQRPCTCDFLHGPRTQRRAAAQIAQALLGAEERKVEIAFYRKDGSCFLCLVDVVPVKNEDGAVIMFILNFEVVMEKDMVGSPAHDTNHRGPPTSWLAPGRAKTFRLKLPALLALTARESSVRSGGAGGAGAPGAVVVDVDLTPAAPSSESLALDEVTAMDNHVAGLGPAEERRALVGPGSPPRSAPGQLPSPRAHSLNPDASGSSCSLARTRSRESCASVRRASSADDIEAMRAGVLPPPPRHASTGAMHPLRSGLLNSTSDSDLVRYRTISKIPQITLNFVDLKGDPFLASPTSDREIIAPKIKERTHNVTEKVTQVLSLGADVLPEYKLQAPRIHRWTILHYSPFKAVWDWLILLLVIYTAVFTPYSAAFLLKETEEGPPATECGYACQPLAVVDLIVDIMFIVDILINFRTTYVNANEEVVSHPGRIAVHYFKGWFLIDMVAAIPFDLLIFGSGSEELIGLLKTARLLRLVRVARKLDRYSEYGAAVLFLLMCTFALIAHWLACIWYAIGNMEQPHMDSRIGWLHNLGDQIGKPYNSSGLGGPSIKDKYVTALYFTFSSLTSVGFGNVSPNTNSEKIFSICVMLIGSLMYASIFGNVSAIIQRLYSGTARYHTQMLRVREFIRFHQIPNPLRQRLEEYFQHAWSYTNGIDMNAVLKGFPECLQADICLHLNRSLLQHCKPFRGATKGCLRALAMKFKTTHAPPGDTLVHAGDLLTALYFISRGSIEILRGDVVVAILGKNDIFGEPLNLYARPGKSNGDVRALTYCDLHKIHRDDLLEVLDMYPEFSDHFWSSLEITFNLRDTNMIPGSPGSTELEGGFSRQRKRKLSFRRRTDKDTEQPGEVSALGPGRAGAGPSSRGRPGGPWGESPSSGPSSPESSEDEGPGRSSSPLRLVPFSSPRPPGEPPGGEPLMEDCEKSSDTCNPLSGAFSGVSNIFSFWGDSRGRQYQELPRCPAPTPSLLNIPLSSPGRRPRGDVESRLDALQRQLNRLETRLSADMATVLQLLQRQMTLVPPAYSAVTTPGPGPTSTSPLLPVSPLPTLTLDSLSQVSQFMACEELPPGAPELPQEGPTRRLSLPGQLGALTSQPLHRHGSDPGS
Cytochrome P450 3A4, sequence (P08684 whole entry): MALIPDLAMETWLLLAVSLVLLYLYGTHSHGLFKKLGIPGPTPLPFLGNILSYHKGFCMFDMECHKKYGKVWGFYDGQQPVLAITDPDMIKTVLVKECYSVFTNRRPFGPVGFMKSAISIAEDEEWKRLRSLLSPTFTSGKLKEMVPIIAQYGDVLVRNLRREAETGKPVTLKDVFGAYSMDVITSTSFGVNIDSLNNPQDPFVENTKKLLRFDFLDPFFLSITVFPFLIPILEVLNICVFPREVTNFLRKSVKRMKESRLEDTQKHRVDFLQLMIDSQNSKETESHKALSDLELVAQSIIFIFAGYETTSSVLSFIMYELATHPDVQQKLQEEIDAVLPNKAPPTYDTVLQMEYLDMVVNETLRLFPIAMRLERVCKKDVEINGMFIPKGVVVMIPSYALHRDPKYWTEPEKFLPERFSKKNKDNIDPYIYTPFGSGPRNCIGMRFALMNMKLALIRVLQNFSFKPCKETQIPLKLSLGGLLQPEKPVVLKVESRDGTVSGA
Cytochrome P450 2C19, sequence (P33261 whole entry): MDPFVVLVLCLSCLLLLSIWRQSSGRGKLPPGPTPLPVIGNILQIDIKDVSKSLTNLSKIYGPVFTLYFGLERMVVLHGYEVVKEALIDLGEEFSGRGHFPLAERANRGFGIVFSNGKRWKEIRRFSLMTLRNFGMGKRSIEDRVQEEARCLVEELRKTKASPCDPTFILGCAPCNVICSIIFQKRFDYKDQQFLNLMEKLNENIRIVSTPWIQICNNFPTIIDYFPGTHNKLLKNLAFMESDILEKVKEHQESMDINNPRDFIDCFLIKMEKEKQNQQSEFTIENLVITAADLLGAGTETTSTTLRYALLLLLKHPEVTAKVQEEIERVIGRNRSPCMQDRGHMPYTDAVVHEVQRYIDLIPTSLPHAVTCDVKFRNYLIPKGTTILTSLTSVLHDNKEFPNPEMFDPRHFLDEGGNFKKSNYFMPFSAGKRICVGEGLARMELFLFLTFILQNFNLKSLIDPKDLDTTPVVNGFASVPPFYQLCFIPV

Compound: Cc1cc(NC(=O)c2cccc(S(=O)(=O)N[C@H]3CCOC3)c2)ccc1F
- Cmax [1]: 4380 ng/mL
- IC50 (Cytochrome P450 2C19): > 10 µM
- bioavailability [2]: 40%
- bioavailability [3]: 68%
- IC50 [4]: > 10 µM
- Tmax [5]: 0.8 h
- metabolised at 0.25 h, 1 µM [6]: 26%
- Papp A→B (MDR1 (P-gp)): 7.3 ×10⁻⁶ cm/s
- Cmax [7]: 9440 ng/mL
- AUC(0-t) at 8 h [8]: 4750 ng·h/mL
- Cmax [9]: 2110 ng/mL
- AUC(0-inf) [10]: 4780 ng·h/mL
- Cmax [11]: 3370 ng/mL
- half-life [12]: 1.1 h
- Activity (HBV genotype D [13]): inactive
- AUC(0-inf) [14]: 119000 ng·h/mL
- IC50 (Cytochrome P450 3A4): > 10 µM
- AUC(0-t) [15]: 1990 ng·h/mL
- bioavailability [16]: 66%
- IC50 [17]: > 10 µM
- half-life [18]: 5.6 h
- IC50 [19]: 4 to 5.6 µM
- clearance [20]: 34 mL/min/kg
- log(activity) (HBV genotype D [21]): 2.77
- concentration at 24 h [22]: 1300 ng/g
- EC50 (HBV genotype D [23]): 0.2 µM
- AUC(0-inf) [24]: 20700 ng·h/mL
- Activity (HBV genotype D [25]): inactive
- Activity (Salmonella typhimurium): Non-Toxic
- Activity (Mus musculus): Non-Toxic
- Tmax [26]: 1 h
- half-life [27]: 12.1 h
- inhibition [28]: 71%
